Source: PubChem BioAssay (several laboratories)
The entries come from a sample that favours hits as a whole.
HSF-1 act – HSF-1 activators, primary screen, NIH3T3-HGL cells, MG132 stress, luminescence, single point; NIH3T3-HGL HSF-1 luciferase reporter, 8 h; 100% = twice DMSO control signal; activation, % at 9 µM; hit rate 1.7% among 300,000;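 active means mean replicate activation of at least 50% with a set share of replicates each reaching 50%; inconclusive means only one of those two conditions met; inactive means mean below 50% and too few replicates reaching it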
Hsp70 activator – Hsp70 transcriptional activators, primary screen, cell-based, HeLa, Hsp70 promoter luciferase, luminescence, 10 µM. HeLa Hsp70 promoter luciferase reporter; scaled: vehicle 0, proteasome-inhibitor control 100%. activation, % at 10 µM. hit rate 0.04% among 200,000. AID 1203, 2008;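 active means activation above the mean across all tested compounds plus 3 SD, cutoff set per campaign, cut at about 5.5% in these data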
HSF1 inhib – HSF1 inhibitors in luciferase reporter cells, primary screen, cell-based, NIH3T3, luminescence; activity change, negative = inhibition, % at 7.5 µM (by protocol); AID 2098, 2009; hit rate 0.77% among 300,000; NIH3T3-HGL HSE-luciferase, MG132-induced, luminescence 8 h; hits give low values;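 active means more than half of replicate wells show activity change below -50%, luminescence cut by over half; inconclusive means some wells, but at most half, below -50%; inactive means no replicate well below -50%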;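 further: luciferase reports HSF-1 transcriptional activity via heat shock element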
Lmaj promast – Leishmania major promastigote growth inhibition, primary screen; Leishmania major promastigotes, resazurin fluorescence viability; inhibition, % at 10 µM; hit rate 9% among 200,000; in the data active means inhibition above about 50%;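 further: promastigotes grown with compound for 44 hours at 28 °C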
T cruzi repl – inhibitors of intracellular T. cruzi growth, primary screen, luminescence, NIH3T3 host cells; T. cruzi beta-gal in NIH3T3, 90 h; inhibition, % (concentration not given with the values); hit rate 1.4% among 300,000;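 active means mean inhibition across valid replicates above about 55%, limit read from the data; inconclusive means mean below that limit but half or more replicates reach it; inactive means mean below it, under half of replicates reach it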;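 further: signal also drops with host cell toxicity which is not excluded here; higher percent means less beta-gal luminescence so fewer parasites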
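System – NIH/3T3 host cells with β-galactosidase reporter T. cruzi · Doses – single 50 nL compound addition per well in DMSO · Reagent – 5000 T. cruzi trypomastigotes/well · Medium – Low-serum DMEM with 2% FBS · Timing – ≥90 h infection period, 3 h prior cell attachment · Evaluation – parasite load inhibition, % · Technique – GalScreen luminescence, 60 min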
Hits are given with their value; n = inactive; u = inconclusive; x = no result given.

SMILES	HSF-1 act	Hsp70 activator	HSF1 inhib	Lmaj promast	T cruzi repl
COc1ccc(CNCC(O)COc2cccc3c2OC(C)(C)C3)cc1 (centres undefined)	n	n	n	86	n
COc1cccc(N/C(SCc2cccc([N+](=O)[O-])c2)=C(/C#N)C(N)=O)c1	n	n	n	94	67
COC(=O)c1ccc(OC)c(CN2CCCN(Cc3cc(C)ccc3C)S2(=O)=O)c1	n	x	n	x	69
C/C=C(\C)CN1CCC(n2nccc2NC(=O)c2ccc(OC)cc2)CC1	n	x	n	x	65.7
CC(=O)NCCC(=O)Nc1cc(S(=O)(=O)N2CCOCC2)ccc1Oc1ccc(F)cc1	n	x	n	x	n
O=C1CC(c2cc(Br)ccc2F)c2cc3c(cc2N1)CCC3 (centres undefined)	n	n	n	n	n
Cc1ccc(CNC(=O)C2CCCN(c3ncnc4c3nc3n4CCCCC3)C2)cc1 (centres undefined)	n	x	n	x	n
Cc1cccc(C)c1NC(=O)COC(=O)c1cccnc1	n	n	n	n	n
CC1CCN(C(=O)CCCOc2cc(=O)n(C)c3ccccc23)CC1	74.9	n	n	n	n
O=C(Nc1cccc(NC(=O)c2cccs2)c1)c1ccc([N+](=O)[O-])o1	78	x	n	x	68
COC(=O)c1ccccc1NC(=O)N1CCN(Cc2ccco2)CC1	n	n	n	n	n
Cc1sc2nc(CN(C(=O)NC3CCCCC3)C3CCCC3)[nH]c(=O)c2c1C	n	n	n	n	n
O=c1c2ccc([N+](=O)[O-])cc2ncn1CCOc1ccccc1	n	n	n	n	66
CCNC(=S)N1CCN(c2ccc([N+](=O)[O-])cc2)CC1	n	n	n	n	n
C=CCc1cccc(CNc2nc3ccccc3n2CCC)c1O	149.4	n	n	n	n
CCn1c(=N)n(CC(=O)C23CC4CC(CC(C4)C2)C3)c2ccccc21	n	n	n	62.1	57.6
NC(=O)CC(NC(=O)c1ccc(Cl)cc1)C(=O)NCCc1ccc(S(N)(=O)=O)cc1 (centres undefined)	n	x	n	x	n
CC(=O)N1c2ccc(S(=O)(=O)N3CCCC3C(=O)Nc3ccc(C)cc3)cc2CC1C (centres undefined)	n	x	n	x	n
CC1=CC(C)(C)N2C(=O)C3(C(C#N)=C(N)OC4=C3C(=O)CC(C)(C)C4)c3cccc1c32 (centres undefined)	n	n	n	n	n
CCOC(=O)C1CCN(Cc2cnc(Oc3ccc(N)cc3)s2)CC1	n	n	n	84	n
CC(C)c1nnc(SCc2ccc(CSc3nnc(C(C)C)n3N)cc2)n1N	80	n	n	n	n
COC(=O)c1ccccc1NC(=S)N(Cc1ccc2c(c1)OCO2)Cc1cc2cccc(C)c2[nH]c1=O	n	n	n	66.9	n
Cc1[nH]n(-c2ccccc2)c(=O)c1/C=N/O	x	n	x	n	n
O=C(Nc1ccccc1N1CCCC1)C1CC(=O)N(Cc2ccccc2)C1 (centres undefined)	n	x	n	x	n
COc1ccc(CN2C3CCCC2CC(NC(=O)Nc2cccc(C)c2)C3)cc1 (centres undefined)	n	n	n	90.2	n
SMILES	HSF-1 act	Hsp70 activator	HSF1 inhib	Lmaj promast	T cruzi repl
CCOc1ccccc1NS(=O)(=O)c1cn(C)nc1C	n	n	n	n	n
CCOc1cccc(CNc2ccc(O)cc2)c1OCc1ccc(Cl)cc1Cl	n	n	n	99.8	n
CCOc1ccc(/C=N/NC(=O)c2cccc3ccccc23)c(OCC)c1	n	x	n	x	n
COc1ccc(-c2cc(C#N)nc(Cl)n2)cc1	n	x	n	x	n
CC1(C)C(C=C(Cl)Cl)C1C(=O)Nc1ccc(S(=O)(=O)Nc2ncccn2)cc1 (centres undefined)	n	x	n	x	n
Cc1cc(S(=O)(=O)NCCCN2CCOCC2)ccc1F	n	n	n	90.8	n
CCn1c(/C=C2/C(=O)N(C)c3ccccc32)nc2ccccc2c1=O	n	n	n	n	n
O=C(NC1CCSc2ccccc21)c1ccc(Cl)c(S(=O)(=O)N2CCOCC2)c1 (centres undefined)	n	x	n	x	n
O=C(CN(Cc1ccc(F)cc1)C(=O)CCC(=O)Nc1nccs1)NCc1ccc(F)cc1	n	x	n	x	n
CCCCC(=O)NC(=S)Nc1nnn(CCC)n1	n	n	n	n	n
